Measurements reported in ChEMBL document CHEMBL2331160, “Trimeric hemibastadin congener from the marine sponge Ianthella basta” (J Nat Prod, 2013).
Activity calls are given as the source filed them. The rule behind the calls is not given here.

How the values were obtained:
[1] = molecular target: T1, Serine/threonine-protein kinase PLK4 (Homo sapiens, UniProt O00444); test: Inhibition of SAK (unknown origin)
T1 sequence (O00444 whole entry): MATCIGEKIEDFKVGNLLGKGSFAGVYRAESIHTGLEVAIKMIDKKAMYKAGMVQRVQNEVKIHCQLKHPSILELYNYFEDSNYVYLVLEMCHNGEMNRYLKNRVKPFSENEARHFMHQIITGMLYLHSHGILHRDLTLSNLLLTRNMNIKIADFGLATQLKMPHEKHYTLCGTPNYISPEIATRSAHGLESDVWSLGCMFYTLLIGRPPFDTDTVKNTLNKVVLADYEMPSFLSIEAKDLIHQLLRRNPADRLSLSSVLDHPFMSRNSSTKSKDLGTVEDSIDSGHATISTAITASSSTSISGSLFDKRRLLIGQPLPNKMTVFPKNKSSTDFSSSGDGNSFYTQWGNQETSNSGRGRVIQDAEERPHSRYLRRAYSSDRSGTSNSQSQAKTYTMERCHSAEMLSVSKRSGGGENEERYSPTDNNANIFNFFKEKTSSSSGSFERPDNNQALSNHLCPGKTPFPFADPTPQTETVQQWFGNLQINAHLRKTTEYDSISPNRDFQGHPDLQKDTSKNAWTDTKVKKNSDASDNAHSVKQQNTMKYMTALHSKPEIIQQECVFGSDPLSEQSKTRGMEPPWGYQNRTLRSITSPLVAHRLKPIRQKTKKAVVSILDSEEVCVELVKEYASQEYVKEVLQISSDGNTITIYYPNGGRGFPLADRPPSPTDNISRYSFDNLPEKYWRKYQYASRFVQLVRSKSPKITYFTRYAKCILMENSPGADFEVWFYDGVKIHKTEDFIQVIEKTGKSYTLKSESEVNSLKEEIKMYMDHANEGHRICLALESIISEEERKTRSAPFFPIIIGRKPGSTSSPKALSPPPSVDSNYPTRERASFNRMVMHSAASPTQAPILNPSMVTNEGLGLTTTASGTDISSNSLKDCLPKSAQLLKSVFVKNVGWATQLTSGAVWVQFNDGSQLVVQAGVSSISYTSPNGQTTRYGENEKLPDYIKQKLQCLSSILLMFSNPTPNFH
Outline: (§1)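 Biochemical (cell-free) assay within a panel of 24 protein kinases. Results reported as IC50 values. Procedure as described in earlier work.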

[2] = molecular target: Epidermal growth factor receptor (Homo sapiens, UniProt P00533); test: Inhibition of EGFR (unknown origin); outline: as §1
[3] = molecular target: T2, NUAK family SNF1-like kinase 1 (Homo sapiens, UniProt O60285); test: Inhibition of ARK5 (unknown origin); outline: as §1
T2 sequence (O60285 whole entry): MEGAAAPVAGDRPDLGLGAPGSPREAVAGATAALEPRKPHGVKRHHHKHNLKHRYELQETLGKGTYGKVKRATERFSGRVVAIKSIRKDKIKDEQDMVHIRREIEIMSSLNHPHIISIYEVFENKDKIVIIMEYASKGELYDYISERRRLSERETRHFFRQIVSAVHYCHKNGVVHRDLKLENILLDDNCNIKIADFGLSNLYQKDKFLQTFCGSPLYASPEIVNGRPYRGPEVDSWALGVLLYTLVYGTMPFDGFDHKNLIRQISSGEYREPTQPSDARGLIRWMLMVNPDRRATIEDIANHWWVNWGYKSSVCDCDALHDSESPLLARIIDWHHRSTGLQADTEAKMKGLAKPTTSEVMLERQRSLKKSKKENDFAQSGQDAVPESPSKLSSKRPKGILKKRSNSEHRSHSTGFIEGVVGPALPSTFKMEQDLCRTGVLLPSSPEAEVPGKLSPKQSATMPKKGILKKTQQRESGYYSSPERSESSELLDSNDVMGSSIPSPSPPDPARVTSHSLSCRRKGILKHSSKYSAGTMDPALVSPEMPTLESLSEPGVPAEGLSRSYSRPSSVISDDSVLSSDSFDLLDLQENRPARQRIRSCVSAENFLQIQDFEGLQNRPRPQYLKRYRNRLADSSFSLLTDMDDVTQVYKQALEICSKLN

[4] = molecular target: RAC-alpha serine/threonine-protein kinase (Homo sapiens, UniProt P31749); test: Inhibition of AKT1 (unknown origin); outline: as §1
[5] = molecular target: Serine/threonine-protein kinase PLK1 (Homo sapiens, UniProt P53350); test: Inhibition of PLK1 (unknown origin); outline: as §1
[6] = molecular target: Vascular endothelial growth factor receptor 2 (Homo sapiens, UniProt P35968); test: Inhibition of VEGFR2 (unknown origin); outline: as §1
[7] = molecular target: Cyclin-dependent kinase 4/cyclin D1 (Homo sapiens, UniProt P11802); test: Inhibition of CDK4/cyclin-D1 (unknown origin); format: protein-complex assay; outline: as §1
[8] = molecular target: Proto-oncogene tyrosine-protein kinase Src (Homo sapiens, UniProt P12931); test: Inhibition of SRC (unknown origin); outline: as §1
[9] = molecular target: Serine/threonine-protein kinase B-raf (Homo sapiens, UniProt P15056, V600E); test: Inhibition of B-RAF V600E mutant (unknown origin); outline: as §1
[10] = molecular target: Casein kinase II subunit alpha (Homo sapiens, UniProt P68400); test: Inhibition of CK2-alpha1 (unknown origin); outline: as §1
[11] = molecular target: Hepatocyte growth factor receptor (Homo sapiens, UniProt P08581); test: Inhibition of MET (unknown origin); outline: as §1
Insulin receptor = Insulin receptor (Homo sapiens, UniProt P06213); test: Inhibition of INSR (unknown origin); outline: as §1
[12] = molecular target: T3, Receptor-type tyrosine-protein kinase FLT3 (Homo sapiens, UniProt P36888); test: Inhibition of FLT3 (unknown origin)
T3 sequence (P36888 whole entry): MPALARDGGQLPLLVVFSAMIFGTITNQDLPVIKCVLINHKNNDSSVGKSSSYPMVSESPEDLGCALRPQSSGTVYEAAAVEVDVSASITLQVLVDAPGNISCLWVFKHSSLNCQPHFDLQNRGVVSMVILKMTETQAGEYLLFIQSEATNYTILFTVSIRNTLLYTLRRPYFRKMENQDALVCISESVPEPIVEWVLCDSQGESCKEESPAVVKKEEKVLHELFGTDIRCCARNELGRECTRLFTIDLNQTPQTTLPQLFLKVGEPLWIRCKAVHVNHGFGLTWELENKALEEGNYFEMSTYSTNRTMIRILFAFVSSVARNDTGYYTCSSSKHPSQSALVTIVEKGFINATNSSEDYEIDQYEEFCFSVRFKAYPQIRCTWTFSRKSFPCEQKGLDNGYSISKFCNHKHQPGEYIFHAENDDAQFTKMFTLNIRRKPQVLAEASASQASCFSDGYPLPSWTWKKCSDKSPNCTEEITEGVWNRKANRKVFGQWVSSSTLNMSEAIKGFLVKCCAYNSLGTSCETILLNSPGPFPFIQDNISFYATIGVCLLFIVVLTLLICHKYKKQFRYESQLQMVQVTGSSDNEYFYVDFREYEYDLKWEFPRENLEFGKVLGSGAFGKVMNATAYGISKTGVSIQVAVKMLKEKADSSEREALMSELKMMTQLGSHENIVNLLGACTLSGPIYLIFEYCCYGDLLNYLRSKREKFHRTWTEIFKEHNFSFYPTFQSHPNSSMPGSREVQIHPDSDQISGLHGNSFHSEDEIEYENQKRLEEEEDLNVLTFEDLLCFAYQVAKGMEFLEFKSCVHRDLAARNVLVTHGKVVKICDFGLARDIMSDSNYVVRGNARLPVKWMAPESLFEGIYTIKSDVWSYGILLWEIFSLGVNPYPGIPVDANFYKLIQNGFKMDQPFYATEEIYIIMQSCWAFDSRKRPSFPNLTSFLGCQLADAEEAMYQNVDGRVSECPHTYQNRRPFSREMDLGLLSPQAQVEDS
Outline: (§2)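 Biochemical (cell-free) assay using a panel of 24 protein kinases. The read-out was the IC50.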

Angiopoietin-1 receptor = Angiopoietin-1 receptor (Homo sapiens, UniProt Q02763); test: Inhibition of TIE2 (unknown origin); outline: as §1
Aurora kinase B = Aurora kinase B (Homo sapiens, UniProt Q96GD4); test: Inhibition of aurora-B (unknown origin); outline: as §1
[13] = molecular target: Receptor tyrosine-protein kinase erbB-2 (Homo sapiens, UniProt P04626); test: Inhibition of ERBB2 (unknown origin); outline: as §1
Aurora kinase A = molecular target: T4, Aurora kinase A (Homo sapiens, UniProt O14965); test: Inhibition of aurora-A (unknown origin); outline: as §1
T4 sequence (O14965 whole entry): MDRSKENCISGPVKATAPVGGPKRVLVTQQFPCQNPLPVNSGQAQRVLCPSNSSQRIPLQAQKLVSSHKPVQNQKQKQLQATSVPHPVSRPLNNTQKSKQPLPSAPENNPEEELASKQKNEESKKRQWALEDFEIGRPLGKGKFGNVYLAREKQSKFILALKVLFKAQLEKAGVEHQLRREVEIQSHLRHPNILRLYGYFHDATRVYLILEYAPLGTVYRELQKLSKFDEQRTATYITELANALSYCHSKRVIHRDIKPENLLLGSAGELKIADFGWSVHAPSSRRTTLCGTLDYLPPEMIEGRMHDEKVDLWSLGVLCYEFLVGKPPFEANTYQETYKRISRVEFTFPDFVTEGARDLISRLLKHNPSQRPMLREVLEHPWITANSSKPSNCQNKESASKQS

[14] = molecular target: Cyclin-dependent kinase 2/cyclin A (Homo sapiens, UniProt P24941); test: Inhibition of CDK2/cyclin-A (unknown origin); format: protein-complex assay; outline: as §1
[15] = molecular target: Vascular endothelial growth factor receptor 3 (Homo sapiens, UniProt P35916); test: Inhibition of VEGFR3 (unknown origin); outline: as §1
[16] = molecular target: Mitogen-activated protein kinase kinase kinase 8 (Homo sapiens, UniProt P41279); test: Inhibition of COT (unknown origin); outline: as §2
Focal adhesion kinase 1 = Focal adhesion kinase 1 (Homo sapiens, UniProt Q05397); test: Inhibition of FAK (unknown origin); outline: as §1
L5178Y = test: Cytotoxicity against mouse L5178Y cells assessed as inhibition of cell proliferation by MTT assay; format: functional, cell-based
[17] = molecular target: Insulin-like growth factor 1 receptor (Homo sapiens, UniProt P08069); test: Inhibition of IGF1R (unknown origin); outline: as §1
[18] = molecular target: Platelet-derived growth factor receptor beta (Homo sapiens, UniProt P09619); test: Inhibition of PDGFR-beta (unknown origin)
Ephrin type-B receptor 4 = Ephrin type-B receptor 4 (Homo sapiens, UniProt P54760); test: Inhibition of EPHB4 (unknown origin); outline: as §1

Sequence of Mitogen-activated protein kinase kinase kinase 8 (P41279 whole entry): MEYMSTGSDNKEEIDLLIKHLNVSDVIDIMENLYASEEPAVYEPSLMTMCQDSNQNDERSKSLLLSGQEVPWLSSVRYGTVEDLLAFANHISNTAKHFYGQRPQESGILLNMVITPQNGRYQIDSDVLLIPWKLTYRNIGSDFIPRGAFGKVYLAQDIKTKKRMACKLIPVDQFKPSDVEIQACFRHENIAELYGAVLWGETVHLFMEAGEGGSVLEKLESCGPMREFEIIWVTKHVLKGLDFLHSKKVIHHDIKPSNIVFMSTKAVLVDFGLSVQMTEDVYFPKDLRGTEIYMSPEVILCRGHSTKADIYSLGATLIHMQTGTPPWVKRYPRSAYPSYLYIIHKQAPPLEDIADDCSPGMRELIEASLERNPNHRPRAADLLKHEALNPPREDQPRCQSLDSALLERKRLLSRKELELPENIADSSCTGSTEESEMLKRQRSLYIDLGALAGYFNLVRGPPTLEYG
Sequence of Epidermal growth factor receptor (P00533 whole entry): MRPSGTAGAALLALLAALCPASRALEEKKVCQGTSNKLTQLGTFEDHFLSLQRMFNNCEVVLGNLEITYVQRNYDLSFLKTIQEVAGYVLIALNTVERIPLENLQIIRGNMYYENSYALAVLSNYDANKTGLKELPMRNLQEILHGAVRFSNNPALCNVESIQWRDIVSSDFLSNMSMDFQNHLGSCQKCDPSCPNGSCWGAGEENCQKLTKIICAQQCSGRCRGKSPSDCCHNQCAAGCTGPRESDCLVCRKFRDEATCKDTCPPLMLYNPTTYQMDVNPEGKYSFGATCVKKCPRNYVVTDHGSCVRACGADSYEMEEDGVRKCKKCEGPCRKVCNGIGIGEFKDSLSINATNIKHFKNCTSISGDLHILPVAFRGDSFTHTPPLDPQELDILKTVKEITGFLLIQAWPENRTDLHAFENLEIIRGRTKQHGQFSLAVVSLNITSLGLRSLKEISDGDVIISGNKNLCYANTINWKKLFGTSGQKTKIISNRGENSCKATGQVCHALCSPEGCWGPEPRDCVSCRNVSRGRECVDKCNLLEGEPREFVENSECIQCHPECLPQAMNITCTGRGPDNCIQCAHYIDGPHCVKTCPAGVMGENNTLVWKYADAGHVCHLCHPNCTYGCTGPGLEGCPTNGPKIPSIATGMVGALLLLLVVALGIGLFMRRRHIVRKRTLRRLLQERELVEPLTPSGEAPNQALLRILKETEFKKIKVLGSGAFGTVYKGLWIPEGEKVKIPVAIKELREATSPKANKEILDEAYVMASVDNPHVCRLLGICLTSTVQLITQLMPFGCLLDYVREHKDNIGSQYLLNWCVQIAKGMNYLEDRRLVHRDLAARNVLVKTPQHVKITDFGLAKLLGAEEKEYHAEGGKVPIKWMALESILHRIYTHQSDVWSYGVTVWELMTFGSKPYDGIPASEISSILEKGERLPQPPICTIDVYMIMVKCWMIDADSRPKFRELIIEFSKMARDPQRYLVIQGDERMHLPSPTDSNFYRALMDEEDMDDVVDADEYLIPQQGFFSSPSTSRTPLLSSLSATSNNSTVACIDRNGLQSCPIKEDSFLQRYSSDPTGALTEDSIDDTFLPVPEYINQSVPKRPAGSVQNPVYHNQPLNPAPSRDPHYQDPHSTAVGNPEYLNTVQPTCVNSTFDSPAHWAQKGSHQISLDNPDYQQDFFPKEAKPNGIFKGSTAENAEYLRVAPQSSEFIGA
Sequence of Aurora kinase B (Q96GD4 whole entry): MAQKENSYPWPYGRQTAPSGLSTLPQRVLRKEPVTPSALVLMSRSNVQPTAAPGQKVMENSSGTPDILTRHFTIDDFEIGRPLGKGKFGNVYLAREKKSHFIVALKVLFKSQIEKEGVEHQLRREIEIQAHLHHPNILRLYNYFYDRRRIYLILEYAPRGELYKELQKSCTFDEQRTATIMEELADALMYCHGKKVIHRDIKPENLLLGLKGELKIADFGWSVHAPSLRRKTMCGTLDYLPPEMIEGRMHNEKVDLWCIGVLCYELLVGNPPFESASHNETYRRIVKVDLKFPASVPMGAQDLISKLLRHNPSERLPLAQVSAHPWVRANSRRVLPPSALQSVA
Sequence of Cyclin-dependent kinase 4/cyclin D1 (P11802 whole entry): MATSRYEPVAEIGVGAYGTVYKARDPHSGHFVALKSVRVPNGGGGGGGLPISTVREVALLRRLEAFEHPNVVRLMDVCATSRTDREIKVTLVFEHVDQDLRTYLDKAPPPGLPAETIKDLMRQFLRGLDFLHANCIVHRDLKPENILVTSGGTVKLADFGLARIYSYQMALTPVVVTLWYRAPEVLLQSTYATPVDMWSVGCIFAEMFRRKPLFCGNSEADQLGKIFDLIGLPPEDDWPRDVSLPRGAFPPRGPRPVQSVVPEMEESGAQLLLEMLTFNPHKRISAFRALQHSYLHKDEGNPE
Sequence of Cyclin-dependent kinase 4/cyclin D1 (P24385 whole entry, further chain): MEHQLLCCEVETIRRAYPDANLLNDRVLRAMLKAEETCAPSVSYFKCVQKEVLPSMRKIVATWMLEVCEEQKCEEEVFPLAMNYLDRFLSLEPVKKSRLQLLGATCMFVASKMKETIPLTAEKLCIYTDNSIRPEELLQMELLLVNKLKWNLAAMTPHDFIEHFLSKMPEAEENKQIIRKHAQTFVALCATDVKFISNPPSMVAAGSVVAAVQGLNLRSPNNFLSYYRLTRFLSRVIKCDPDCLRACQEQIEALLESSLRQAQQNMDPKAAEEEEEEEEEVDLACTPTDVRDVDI
Sequence of Receptor tyrosine-protein kinase erbB-2 (P04626 whole entry): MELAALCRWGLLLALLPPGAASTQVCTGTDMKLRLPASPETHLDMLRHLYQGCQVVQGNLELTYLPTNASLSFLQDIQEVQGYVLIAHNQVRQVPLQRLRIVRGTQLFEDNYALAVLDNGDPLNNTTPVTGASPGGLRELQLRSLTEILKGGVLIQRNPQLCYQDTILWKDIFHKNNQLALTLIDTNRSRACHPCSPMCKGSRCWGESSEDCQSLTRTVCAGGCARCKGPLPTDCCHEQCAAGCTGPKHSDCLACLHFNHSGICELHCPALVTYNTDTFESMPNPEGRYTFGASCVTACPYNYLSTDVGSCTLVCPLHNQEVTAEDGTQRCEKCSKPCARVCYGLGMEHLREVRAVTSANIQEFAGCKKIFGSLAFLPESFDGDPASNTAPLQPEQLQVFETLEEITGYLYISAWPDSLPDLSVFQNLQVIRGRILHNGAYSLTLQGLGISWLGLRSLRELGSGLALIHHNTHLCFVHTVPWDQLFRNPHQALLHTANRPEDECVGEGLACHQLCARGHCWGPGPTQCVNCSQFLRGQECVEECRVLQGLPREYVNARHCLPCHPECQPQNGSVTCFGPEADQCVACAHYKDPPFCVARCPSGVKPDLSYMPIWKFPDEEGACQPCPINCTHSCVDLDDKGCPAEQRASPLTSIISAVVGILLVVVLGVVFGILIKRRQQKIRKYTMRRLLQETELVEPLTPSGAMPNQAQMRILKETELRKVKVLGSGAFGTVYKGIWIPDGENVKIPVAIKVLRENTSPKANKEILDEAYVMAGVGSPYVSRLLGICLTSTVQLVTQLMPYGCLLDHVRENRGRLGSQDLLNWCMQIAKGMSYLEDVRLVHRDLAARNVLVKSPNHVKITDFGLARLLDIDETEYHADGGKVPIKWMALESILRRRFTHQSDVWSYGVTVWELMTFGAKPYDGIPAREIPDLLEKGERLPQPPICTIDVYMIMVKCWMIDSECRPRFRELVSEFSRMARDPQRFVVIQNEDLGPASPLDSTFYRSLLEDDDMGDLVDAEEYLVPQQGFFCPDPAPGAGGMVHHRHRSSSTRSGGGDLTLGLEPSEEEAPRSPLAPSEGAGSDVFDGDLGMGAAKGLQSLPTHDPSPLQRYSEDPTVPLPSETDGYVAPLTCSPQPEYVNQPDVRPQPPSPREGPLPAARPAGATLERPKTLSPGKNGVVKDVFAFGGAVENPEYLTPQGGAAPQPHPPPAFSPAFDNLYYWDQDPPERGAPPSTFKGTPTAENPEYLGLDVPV
Sequence of Focal adhesion kinase 1 (Q05397 whole entry): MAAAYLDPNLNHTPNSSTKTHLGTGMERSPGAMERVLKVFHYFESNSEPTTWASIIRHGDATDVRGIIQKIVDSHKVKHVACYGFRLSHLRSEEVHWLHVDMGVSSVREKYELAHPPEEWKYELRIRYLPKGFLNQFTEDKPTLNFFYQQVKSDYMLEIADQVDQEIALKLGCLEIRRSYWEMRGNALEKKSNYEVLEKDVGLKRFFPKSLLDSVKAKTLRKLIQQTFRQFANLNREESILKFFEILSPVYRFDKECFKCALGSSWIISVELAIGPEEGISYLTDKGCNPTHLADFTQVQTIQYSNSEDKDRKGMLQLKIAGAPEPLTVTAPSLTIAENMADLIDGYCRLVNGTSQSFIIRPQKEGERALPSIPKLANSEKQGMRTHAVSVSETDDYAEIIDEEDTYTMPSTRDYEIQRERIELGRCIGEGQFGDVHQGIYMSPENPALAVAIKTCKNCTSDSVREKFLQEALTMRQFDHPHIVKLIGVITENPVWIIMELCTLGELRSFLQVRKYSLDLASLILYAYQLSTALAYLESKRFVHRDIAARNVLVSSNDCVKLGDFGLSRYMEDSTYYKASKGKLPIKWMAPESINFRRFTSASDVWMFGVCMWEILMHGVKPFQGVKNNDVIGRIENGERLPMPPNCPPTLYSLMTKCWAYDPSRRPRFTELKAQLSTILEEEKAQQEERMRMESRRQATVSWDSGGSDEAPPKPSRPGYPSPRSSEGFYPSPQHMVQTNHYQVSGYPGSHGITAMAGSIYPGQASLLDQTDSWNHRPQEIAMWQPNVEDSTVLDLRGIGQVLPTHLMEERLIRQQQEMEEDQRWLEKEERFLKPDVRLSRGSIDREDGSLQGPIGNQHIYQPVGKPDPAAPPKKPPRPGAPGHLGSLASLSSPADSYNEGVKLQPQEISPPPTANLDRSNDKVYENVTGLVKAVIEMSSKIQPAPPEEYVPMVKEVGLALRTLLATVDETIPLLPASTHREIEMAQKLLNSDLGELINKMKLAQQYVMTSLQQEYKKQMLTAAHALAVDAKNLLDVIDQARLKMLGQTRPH

| Structure (SMILES) | IC50 [1] [µM] | IC50 [2] [µM] | IC50 [3] [µM] | IC50 [6] [µM] | IC50 [7] [µM] | IC50 [8] [µM] | IC50 [9] [µM] | IC50 [11] [µM] | IC50 (Insulin receptor) [µM] | IC50 [12] [µM] | IC50 (Angiopoietin-1 receptor) [µM] | IC50 (Aurora kinase B) [µM] | IC50 [13] [µM] | IC50 (Aurora kinase A) [µM] | IC50 [15] [µM] | IC50 [16] [µM] | IC50 (Focal adhesion kinase 1) [µM] | IC50 [17] [µM] | IC50 (L5178Y) [µM] | other results |
| --- | --- | --- | --- | --- | --- | --- | --- | --- | --- | --- | --- | --- | --- | --- | --- | --- | --- | --- | --- | --- |
| O=C(NCCc1ccc(O)c(Br)c1)/C(Cc1cc(Br)c(O)c(-c2cc(C/C(=N/O)C(=O)NCCc3ccc(O)c(Br)c3)cc(Br)c2O)c1)=N\O [BASTADIN 3] | 4.1 | 1.3 | 1.8 | 1.2 | 1.5 | 1.9 | 2.7 | 1.1 | 2.9 | 2.4 | 0.8 | 0.5 | 2.1 | 0.1 | 2.8 | 1.6 | 2.1 | 2.3 | – | IC50 [4]: 1.9 µM; IC50 [5]: 3.9 µM; IC50 [10]: 4.1 µM; IC50 [14]: 1.6 µM; inhibition (L5178Y): inactive |
| O=C1NCCc2cc(Br)c(O)c(c2)Oc2c(Br)cc(cc2Br)CCNC(=O)/C(=N/O)Cc2cc(Br)c(O)c(c2)Oc2c(Br)cc(cc2Br)C/C1=N\O [BASTADIN 6] | – | 2 | – | – | 3.6 | – | – | – | – | 5.3 | – | 2.9 | 7 | 1.7 | – | 4.8 | – | – | 1.5 | – |
| O=C1N/C=C/c2ccc(c(Br)c2)Oc2cc(cc(Br)c2O)CCNC(=O)/C(=N/O)Cc2ccc(c(Br)c2)Oc2cc(cc(Br)c2O)C/C1=N\O [BASTADIN 7] | 1.9 | 1.5 | 3.2 | 1.3 | 2.6 | 2 | 4.4 | 2.8 | 4.4 | 2.9 | 1.8 | 2.6 | 2.8 | 3.9 | 3.2 | 3.3 | 7.3 | 1.7 | 5.3 | IC50 [18]: 10.2 µM; IC50 (Ephrin type-B receptor 4): 7.7 µM |
